# NSD2 HMT inh = inhibitors of human histone methyltransferase NSD2; O96028; NSD2 peptide methylation, AlphaScreen, 120 min; inhibition, % at 12.5 µM; 310,000 tested, 0.54% active; AID 743445; in the data active means inhibition above about 50%
# SR-BI DiI-HDL act = SR-BI HDL lipid transfer activation; CHO ldlA[mSR-BI] cells, DiI-HDL uptake fluorescence, 3 h; 100 = double the neutral-control signal; activation, % at 12.5 µM; 320,000 tested, 0.096% active; AID 504775;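 active means mean replicate activation of at least 60% and every replicate at or above 60%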;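 further: 0% = median plate neutral-control signal and 100% = twice that signal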
#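 System: CHO ldlA[mSR-BI] cells / Medium: HEPES-buffered (25 mM, pH 7.4) F12 plus 0.5% BSA / Probe or stimulus: labelled HDL, 10 µg/mL / Doses: single compound concentration, delivered by pin transfer / Schedule: 3 h, 37 °C / Measured by: DiI fluorescence, bottom read / Measure: cell-associated DiI fluorescence as measure of HDL uptake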
# sPLA2-III inh = Inhibits HGIII-sPLA2 liposome hydrolysis, primary screen. Q9NZ20. QFRET BODIPY PC-A2 liposome hydrolysis, fluorescence. inhibition, % at 12.2 µM. 370,000 tested, 0.56% active;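 active means inhibition above mean plus 3 SD of compounds lying within the high and low control bounds, cut at about 19% in these data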;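 further: 0% = median of test compound wells and 100% = no enzyme DMSO wells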
# Target sequence (Q9NZ20 whole entry, looked up): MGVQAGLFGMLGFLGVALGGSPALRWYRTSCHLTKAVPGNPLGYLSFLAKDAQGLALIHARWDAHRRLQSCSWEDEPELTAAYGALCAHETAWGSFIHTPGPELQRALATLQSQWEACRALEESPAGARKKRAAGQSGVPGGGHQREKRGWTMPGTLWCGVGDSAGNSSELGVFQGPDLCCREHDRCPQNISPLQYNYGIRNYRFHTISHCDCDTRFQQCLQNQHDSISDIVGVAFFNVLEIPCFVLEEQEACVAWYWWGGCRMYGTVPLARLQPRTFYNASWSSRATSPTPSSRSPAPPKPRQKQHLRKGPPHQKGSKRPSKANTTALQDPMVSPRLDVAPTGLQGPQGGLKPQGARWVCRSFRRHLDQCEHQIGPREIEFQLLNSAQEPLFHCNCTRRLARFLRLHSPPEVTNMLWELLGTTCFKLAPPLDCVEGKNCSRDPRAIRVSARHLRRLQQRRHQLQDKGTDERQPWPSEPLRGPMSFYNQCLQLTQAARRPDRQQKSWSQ
# SR-BI HDL uptake = mouse SR-BI HDL lipid transfer inhibition | 320,000 tested, 0.96% active | ldlA[mSR-BI] CHO cells, DiI-HDL uptake fluorescence, 3 h | Q61009 | inhibition, % at 12.5 µM;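 active means mean replicate inhibition of at least 70% and a set share of replicates each scoring 70 or more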;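 further: 0% = median of neutral control wells and 100% = median of positive control wells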
# ARNT-TACC3 inh = disrupts binding between human ARNT and TACC3; AID 623870; 390,000 tested, 0.66% active; AlphaScreen His-ARNT PAS-B/GST-TACC3 binding, luminescence; TACC3 fragment carries E629A point mutation; inhibition, % at 9.99 µM;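 active means mean inhibition of replicates at least 50% and at least half of replicates each reaching 50%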;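 further: 0% = complete ARNT plus TACC3 wells and 100% = ARNT alone without TACC3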
# Xi reactivation = activators of X-chromosome reactivation in mouse fibroblasts; activation, % at 7.58 µM; XiGFP mouse fibroblasts, % GFP-positive cells imaging, 3 d; cells co-treated with 5-aza-dC sensitizer; scaled so ellipticine positive control = 100%; 360,000 tested, 0.055% active;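 active means mean normalized replicate activation at least 10% and every replicate at or above 10%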;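 further: 0% = median of on-plate neutral control wells and 100% = ellipticine 6 µM median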
#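 Material: XiGFP fibroblasts, SV40-immortalized; Buffer or medium: DMEM containing 5-aza-dC; Compound dosing: single point; Times: 3 days compound exposure.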
# An asterisk follows results filed as active; i = inactive; nt = not tested or not shown. This is a sample that favours compounds with a hit; in the whole collection about 2% have one here.
SMILES,NSD2 HMT inh,SR-BI DiI-HDL act,sPLA2-III inh,SR-BI HDL uptake,ARNT-TACC3 inh,Xi reactivation
CC(Oc1ccc(Br)cc1)C(=O)Nc1nc(-c2ccccn2)cs1 (centres undefined),-5.0,5.6,-0.3,-5.6,28.7,-0.1
Cc1ccc(-n2c(C)cc(/C=N/NC(N)=S)c2C)cc1,-0.3,-29.7,0.1,29.7,-3.2,-0.1
COc1ccc(CN2CCN(C(=O)C3CCN(S(=O)(=O)c4cccs4)CC3)CC2)c(OC)c1OC,2.9,-75.8,-7.5,75.8*,33.6,0.0
CCOC(=O)[C@]12CCCCC/C=C\1N(CCc1ccc(Cl)cc1)C(=O)[C@H]2CC(=O)N1CCN(C(=O)C2CC2)CC1,nt,nt,-3.8,nt,nt,nt
O=[N+]([O-])c1ccc(/C=N/NC(=S)Nc2ccccc2F)o1,13.8,-10.6,15.2,10.6,5.3,0.2
COc1c(Cl)cc(C(=O)NN)cc1Cl,-3.5,8.1,4.4,-8.1,-7.8,0.1
Cc1cccc(NC2=Nc3ccccc3N3C2=Nc2c(c(C)nn2-c2ccccc2)C3c2ccc(O)c(O)c2)c1 (centres undefined),-0.9,-102.6,-34.9,102.7*,-7.9,nt
CCN(CC)CCNC(=O)Cn1cnc2sc(C)c(S(=O)(=O)N3CCN(c4ccccc4OC)CC3)c2c1=O,-0.9,nt,-1.2,nt,0.5,0.5
O=C(CSc1nc2ccccc2s1)Nc1cc(S(=O)(=O)N2CCOCC2)ccc1Cl,-2.8,-17.2,-40.5,17.2,-2.3,-0.1
C#CCOCCOCCOCCNc1nc(N2CCN(C(=O)[C@H](CCCCN)n3cc([C@@H](N)CC(C)C)nn3)CC2)nc(N2CCN(C(=O)[C@H](Cc3cc4ccccc4[nH]3)n3cc([C@@H](N)Cc4ccc(O)cc4)nn3)CC2)n1,nt,34.0,nt,-34.0,46.1*,nt
Oc1ccccc1/C=N/Nc1ccccc1,11.9,-13.0,-4.6,13.0,9.9,0.0
CO[C@@H]1CN(C)C(=O)c2ccc(NC(=O)c3nc4ccccc4s3)cc2OC[C@@H](C)N(Cc2cccnc2)C[C@H]1C,nt,nt,nt,nt,13.2,0.7
C/C(=N/Nc1ccc(C(=O)c2c(C)cc3ccccn23)cc1[N+](=O)[O-])c1ccc(O)cc1,1.7,-100.8,8.9,100.8*,2.8,0.1
Cc1cc(N/N=C/c2ccc(O)cc2O)nc(-n2nc(C)cc2C)n1,6.2,-93.7,-29.0,93.7*,-9.7,2.8
S=C(NNc1ccnc2cc(Cl)ccc12)Nc1ccccc1Cl,11.0,-89.1,2.4,89.1*,-1.1,0.2
C[C@H](CO)N1C[C@H](C)[C@@H](CN(C)Cc2ccc(C(=O)Nc3ccccc3N)cc2)Oc2ccc(N(C)C)cc2CC1=O,nt,nt,nt,nt,45.1*,2.2
C/C(=N\NC(=O)c1nn(C)c(C)c1Br)c1ccc(NC(=O)C2CCCC2)cc1,0.7,-80.4,7.8,80.4*,-6.6,0.0
CCOC(=O)/C(=C/C=C1\Sc2cc(OCC)c(OCC)cc2N1CC)C(C)=O,1.6,-77.5,-26.2,77.5*,51.5*,5.8
Cn1cccc1/C=C(\C#N)C(N)=S,5.4,18.8,8.4,-18.9,9.0,0.0
Cc1ccccc1N1CCN(C2=NC(=O)/C(=C/c3cn[nH]c3-c3ccccc3)S2)CC1,-3.2,-25.5,-3.7,25.5,20.7*,0.0
O=C(Sc1cccc2cccnc12)c1ccccc1Br,19.2,-19.8,-1.9,19.8,75.5*,0.7
CCOc1ccc(OCC)c(NC(=O)Nc2ccc3c(c2)N(C)C(=O)CS3)c1,nt,-87.6,-10.0,87.6*,-4.3,0.0
Cc1ccc(OCCn2cc(/C=C(\C#N)C(=O)NCC3CCCO3)c3ccccc32)cc1C (centres undefined),0.2,-75.6,-9.2,75.6*,7.2,0.5
Cc1ccc(C(=O)NCCc2nnc3ccc(SCC(=O)Nc4ccccc4F)nn23)cc1,-2.5,4.2,1.6,-4.2,8.1,0.0
Cc1nn(-c2ccccc2)c(C)c1/C=N/NC(=O)c1cc(-c2ccc(Cl)s2)[nH]n1,-2.4,-53.1,-7.5,53.2,11.8,nt
SMILES,NSD2 HMT inh,SR-BI DiI-HDL act,sPLA2-III inh,SR-BI HDL uptake,ARNT-TACC3 inh,Xi reactivation
CCN(CC)S(=O)(=O)c1ccc(NC(=O)c2ccc(Cl)nc2)cc1,3.9,-76.2,-7.7,76.2*,5.6,0.0
CCCS(=O)(=O)N1CCC(C(=O)N2CCOCC2)CC1,1.0,67.9*,0.0,-67.9,-0.7,nt
C=CC[C@@H](Cc1ccc(F)cc1)C(=O)OC[C@H]1CCCN1C(=O)[C@H](CC=C)CC(=O)NCCO,nt,-24.8,11.2,24.8,3.9,0.2
O=c1c2[nH]c3ccc(Br)cc3c2ncn1CCCn1ccnc1,-3.6,0.7,0.8,-0.7,78.8*,nt
COCCCNC(=O)c1cc(Nc2ccc(OC)cc2OC)nc2ccccc12,8.8,-33.1,-4.9,33.1,1.6,0.1
COc1ccc2[nH]c(=O)c(CN(CCc3ccccc3)C(C)=O)cc2c1,2.3,4.2,-2.2,-4.2,1.2,nt
Cc1nn(-c2ccc(N3CCCCC3)nn2)c(C)c1CCC(=O)Nc1cc(F)ccc1F,-10.5,-72.5,1.4,72.5*,5.9,0.0
O=C(C[C@@H]1C[C@H]2c3cc(NC(=O)NC4CCCC4)ccc3O[C@H]2[C@H](CO)O1)NCc1cccnc1,nt,nt,nt,nt,nt,0.0
NC(=O)CSc1ncnc2c1cnn2Cc1ccccc1,-2.4,28.1,-0.7,-28.1,4.5,nt
Cc1nc(NC(=O)c2ccco2)sc1-c1csc(Nc2ccc(Cl)cc2)n1,nt,-84.5,2.4,84.5*,0.3,0.2
Cc1cccc(CN(C)C[C@@H]2Oc3ncc(C#Cc4ccccc4)cc3C(=O)N([C@H](C)CO)C[C@@H]2C)c1,nt,nt,nt,nt,18.2,14.5*
CCOc1ccc(/C=N/NC(=O)Cc2csc(Nc3cccc(C(F)(F)F)c3)n2)c(OCC)c1,0.6,-81.1,-27.0,81.1*,-0.3,nt
CC1(C)CC2CC(C)(CN2C(=O)COC(=O)c2cc(Cl)cc(Cl)c2N)C1 (centres undefined),-3.8,-15.0,-7.0,15.0,14.2*,nt
CC(C)(C)c1nc2ccc(NS(=O)(=O)c3ccc(F)c(F)c3F)cc2[nH]1,-7.6,9.1,5.4,-9.1,-3.6,0.0
CC1(C)CCCC(C)(C)N1CC(O)COCCOc1ccc(Br)cc1 (centres undefined),-0.3,22.6,5.0,-22.6,7.8,0.4
CC(C)(C)c1nnc(N/N=C/c2cc(Br)ccc2O)n(N)c1=O,-5.1,-115.1,4.0,115.1*,58.3*,0.0
C=CCNC(=O)c1ccc2nc(-c3ccccc3)c(-c3ccccc3)nc2c1,2.4,-15.6,0.3,15.6,3.5,nt
COc1ccc(/C=N/Nc2ccc([N+](=O)[O-])cc2)cc1Cn1cc([N+](=O)[O-])cn1,-1.8,-95.2,0.3,95.2*,-2.7,nt
COc1ccc(C(=O)Nc2nnc(C3=COCCO3)o2)cc1OC,-1.4,-1.8,2.1,1.8,37.1*,0.2
Cc1ccc(-c2nn3c(C)nnc3s2)cc1N,-0.9,-3.6,3.7,3.6,-7.1,nt
CCc1ccc(N=C2NC(=O)/C(=C/c3cc(Br)c(OCC(=O)O)c(OC)c3)S2)cc1,10.6,-0.9,-25.4,0.9,-0.5,0.0

# Compound activity: PubChem BioAssay, several laboratories
